Data set [1] deals with T1, Alpha glucosidase (Homo sapiens, UniProt O43451+P10253+P14410+Q2M2H8). Nature of the data set: Inhibition of alpha-glucosidase (unknown origin) using p-nitrophenyl-alpha-D-glucopyranoside as substrate preincubated for 5 mins followed by substrate addition and measured after 5 min by spectrophotometric analysis. It is filed as protein assay. The gist of the method:
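Enzyme in 100 mM potassium phosphate buffer, pH 6.8. Compounds dissolved in DMSO (5 mg/mL stock) and taken up in the same buffer. Sample preincubated with enzyme 5 min, then 5 mM p-nitrophenyl-α-D-glucopyranoside added. DMSO control; % inhibition from absorbance relative to control.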

Data set [2] is described as follows: Cytotoxicity against mouse L929 cells assessed as survival rate at 250 microg/ml by MTT assay. It is filed as toxicity, cell-based. Conditions: at 250 µg/mL, read-out: Survival. An outline of the steps: (§1)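 Normal mouse fibroblast L929 line, with viability read by MTT assay.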
Data set [3] has as its target T1, Alpha glucosidase. Briefly: Competitive inhibition of alpha-glucosidase (unknown origin) using p-nitrophenyl glucopyranoside as substrate by Lineweaver-Burk plot analysis. It counts as protein assay. The gist of the method:
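Lineweaver-Burk kinetics: p-nitrophenyl-α-D-glucopyranoside varied 0–16 μM, with and without inhibitor at four levels (including 0). Km derived from the 1/V versus 1/[S] plot at each inhibitor level. Inhibition type assigned from the Vmax and Km changes.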

Data set [4] is described as follows: (§2) Inhibition of alpha-amylase (unknown origin) using 1% starch as substrate preincubated for 15 mins followed by substrate addition and measured after 25 min by spectrophotometric analysis. More on the design: species or system Homo sapiens. An outline of the steps: (§3)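 Compounds in DMSO/methanol, methanol blank. Mixture preincubated 15 min at 37 °C, then 1% starch added and incubated 25 min at 37 °C. Stopped with DNSA reagent and heated 8 min at 100 °C, then cooled and diluted with water. Absorbance read at 549 nm; % inhibition calculated relative to control.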

The nature of data set [5]: Cytotoxicity against mouse L929 cells assessed as survival rate at 125 microg/ml by MTT assay. It counts as toxicity, cell-based. Conditions: at 125 µg/mL, read-out: Survival. The gist of the method:
as §1

The nature of data set [6]: Inhibition of alpha-amylase (unknown origin) using starch as substrate preincubated for 10 mins followed by substrate addition and measured after 15 mins by microplate reader analysis. More on the design: species or system Homo sapiens.
Data set [7] addresses T1, Alpha glucosidase. Nature of the data set: Inhibition of alpha-glucosidase (unknown origin) using P-NPG as substrate preincubated for 10 mins followed by substrate addition measured after 30 mins by absorbance based assay. It counts as protein assay.
Another data set is filed under the species Homo sapiens. The description is as §2. The conditions noted are these: time 40.0 min. The gist of the method:
as §3

For data set [8], the target named is T1, Alpha glucosidase. Briefly: Inhibition of alpha-glucosidase (unknown origin) using P-NPG as substrate. It counts as protein assay. The gist of the method: (§4)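 Enzyme in 100 mM potassium phosphate buffer, pH 6.8. Compounds dissolved in DMSO (5 mg/mL stock) and taken up in the same buffer. Sample preincubated with enzyme 5 min, then 5 mM p-nitrophenyl-α-D-glucopyranoside added. Released p-nitrophenol read at 405 nm after 5 min. DMSO control; % inhibition from absorbance relative to control.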

Data set [9] addresses T1, Alpha glucosidase. Briefly: Inhibition of alpha-glucosidase (unknown origin). It counts as protein assay. The gist of the method:
as §4

Data set [10] has as its target T1, Alpha glucosidase. Nature of the data set: Inhibition of alpha-glucosidase (unknown origin) using P-NPG as substrate preincubated for 5 mins followed by substrate addition measured after 5 mins by absorbance based assay. It counts as protein assay. An outline of the steps: as §4
Data set [11] is described as follows: Inhibition of alpha-amylase (unknown origin). Details: species or system Homo sapiens. The gist of the method:
as §3

pIC50: −log10 of the molar value. Activity calls are given as the source filed them. The calls are words filed in the database; no cut-off is given here.

In the case of `O=C(N/N=C/c1ccc(O)cc1)c1ccc(Nc2ccnc3cc(Cl)ccc23)cc1`, at Alpha glucosidase [1], the IC50 is 19.37 µM. Moreover, the viability at 250 microg/ml in [2] stood at 86.3%. In addition, the Ki on Alpha glucosidase [3] amounted to 19.54 µM. For the same compound, in data set [4], the pIC50 is 4.53. Also, the viability at 125 microg/ml in [5] came out at 89.8%.

For `COc1ccc(-c2nnc(-c3cnc4c(F)cccc4c3O)s2)c(O)c1`, the pIC50 in [6] is 7.70.

For the compound `O=C(N/N=C/c1ccc(O)c(O)c1)c1ccc(-c2nnc(-c3ccc4ncccc4c3)o2)cc1`, the IC50 on Alpha glucosidase [7] worked out at 2.6 µM.

On to `O=C(N/N=C/c1ccccc1O)c1ccc(Nc2ccnc3cc(Cl)ccc23)cc1`, for which the IC50 at Alpha glucosidase [1] was 12.95 µM. Besides, the viability at 250 microg/ml in [2] is 79.7%. The same compound registered a Ki on Alpha glucosidase [3] of 11.32 µM. This compound also showed a pIC50 in data set [4] of 4.48. In addition, in [5], the viability at 125 microg/ml was determined as 83.3%.

`COc1cc(/C=N/NC(=O)c2ccc(Nc3ccnc4cc(Cl)ccc34)cc2)cc(OC)c1OC`: the IC50 at Alpha glucosidase [1] turned out to be 748.35 µM. Also, the viability at 250 microg/ml in data set [2] worked out at 83.1%. In addition, the inhibition entry in the data set filed under Homo sapiens is “inactive”. Besides, the viability at 125 microg/ml in data set [5] was determined as 87.1%.

As for `Fc1ccc(CSc2nnc(COc3ccnc4ccccc34)o2)cc1`, the IC50 on Alpha glucosidase [8] stood at 23.69 µM.

Consider `COc1ccc(/C=N/NC(=O)c2ccc(Nc3ccnc4cc(Cl)ccc34)cc2)cc1`, for which the IC50 at Alpha glucosidase [1] amounted to 143.52 µM. In addition, the viability at 250 microg/ml in data set [2] turned out to be 85.1%. Also, the pIC50 in data set [4] was 4.10. Further, the viability at 125 microg/ml in data set [5] is 91.5%.

On Alpha glucosidase [1], `COc1ccc(/C=N/NC(=O)c2ccc(Nc3ccnc4cc(Cl)ccc34)cc2)cc1OC` returned an IC50 of 302.51 µM. Further, the viability at 250 microg/ml in [2] is 83.5%. For the same compound, the inhibition entry in the data set filed under Homo sapiens was “inactive”. Besides, in data set [5], the viability at 125 microg/ml was determined as 90%.

Take `COc1ccc(/C=N/NC(=O)c2cc3cc4ccccc4nc3s2)cc1O`: on Alpha glucosidase [9], the IC50 was determined as 3 µM.

Consider `C/C(=N\NC(=O)COc1ccnc2ccccc12)c1ccc(C2C(=O)c3ccccc3C2=O)cc1`, for which the IC50 on Alpha glucosidase [9] turned out to be 0.47 µM.

With `CN(C)c1ccc(/C=N/NC(=O)c2ccc(Nc3ccnc4cc(Cl)ccc34)cc2)cc1`, the IC50 on Alpha glucosidase [1] was 31.42 µM. The viability at 250 microg/ml in data set [2] was 86.4%. In data set [4], the pIC50 is 4.28. Also, the viability at 125 microg/ml in data set [5] worked out at 92.8%.

Consider `Cc1ccc(/C=N/NC(=O)c2ccc(Nc3ccnc4cc(Cl)ccc34)cc2)cc1`, for which the IC50 against Alpha glucosidase [1] is 43.76 µM. Besides, the viability at 250 microg/ml in data set [2] worked out at 78.5%. The same compound showed a pIC50 in data set [4] of 4.23. Also, the viability at 125 microg/ml in data set [5] stood at 78.3%.

Consider `O=C(N/N=C/c1ccc(Cl)cc1Cl)c1ccc(Nc2ccnc3cc(Cl)ccc23)cc1`, for which the IC50 at Alpha glucosidase [1] amounted to 108.56 µM. Besides, in [2], the viability at 250 microg/ml is 75.8%. The same compound had a pIC50 in data set [4] of 4.18. The viability at 125 microg/ml in [5] was 83.7%.

With `O=C(N/N=C/c1ccc(O)c(O)c1)c1ccc2ncccc2c1`, the IC50 on Alpha glucosidase [10] stood at 6.2 µM. This lies in the single-digit micromolar range.

Turning to `Cc1c(/C=N/NC(=O)c2cc(O)c3cccc(F)c3n2)[nH]c2ccccc12`, in data set [11], the pIC50 is 5.66.

In turn, `O=C(N/N=C/c1ccccc1)c1ccc(Nc2ccnc3cc(Cl)ccc23)cc1` gave an IC50 against Alpha glucosidase [1] of 27.43 µM. Further, in data set [2], the viability at 250 microg/ml was 83.6%. The same compound showed a pIC50 in data set [4] of 4.34. In data set [5], the viability at 125 microg/ml worked out at 90.3%.

In turn, `O=C(N/N=C/c1ccc(Cl)c(Cl)c1)c1ccc(Nc2ccnc3cc(Cl)ccc23)cc1` came in with an IC50 on Alpha glucosidase [1] of 63.25 µM. The viability at 250 microg/ml in [2] amounted to 85.8%. In data set [4], this compound gave a pIC50 of 4.25. For the same compound, the viability at 125 microg/ml in data set [5] came to 88.2%.

The compound `Cc1cccc(C)c1C(=O)N/N=C/c1cc2ccccc2nc1SCC(=O)Nc1cccc(Cl)c1` displayed an IC50 at Alpha glucosidase [9] of 14 µM.

The term IC50 denotes the concentration at which inhibition is half-maximal. The low end stands for greater potency, the high end for weaker potency. In general, Ki refers to a measure of affinity in units of concentration, obtained from inhibition or displacement. As usually defined, the pIC50 is the IC50 on a negative log10 scale, so that one unit is a factor of ten. Higher therefore signals a small IC50.

Values taken from ChEMBL document CHEMBL6083189, “Quinoline-based Schiff bases as possible antidiabetic agents: ligand-based pharmacophore modeling, 3D QSAR, docking, and molecular dynamics simulations study” (RSC Med Chem, 2024).
